Assay results as given in ChEMBL document CHEMBL3425461, “Positron emission tomography to elucidate pharmacokinetic differences of regioisomeric retinoid x receptor agonists” (ACS Med Chem Lett, 2015).

Legend:
[1] = Retention time of the compound by HPLC method; assay type: physicochemical
In short: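 Reversed-phase HPLC, 3 μm column, 0.7 mL/min, methanol/25 mM ammonium acetate pH 5.0 (80:20 v/v) mobile phase, UV detection at 260 nm.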

[2] = molecular target: T1, Retinoic acid receptor RXR-alpha (Homo sapiens, UniProt P19793); experiment: Agonist activity at RXRalpha (unknown origin) expressed in COS1 cells incubated for 18 hrs by luciferase reporter gene assay; assay type: cell-based, COS-1
T1 sequence (P19793 whole entry): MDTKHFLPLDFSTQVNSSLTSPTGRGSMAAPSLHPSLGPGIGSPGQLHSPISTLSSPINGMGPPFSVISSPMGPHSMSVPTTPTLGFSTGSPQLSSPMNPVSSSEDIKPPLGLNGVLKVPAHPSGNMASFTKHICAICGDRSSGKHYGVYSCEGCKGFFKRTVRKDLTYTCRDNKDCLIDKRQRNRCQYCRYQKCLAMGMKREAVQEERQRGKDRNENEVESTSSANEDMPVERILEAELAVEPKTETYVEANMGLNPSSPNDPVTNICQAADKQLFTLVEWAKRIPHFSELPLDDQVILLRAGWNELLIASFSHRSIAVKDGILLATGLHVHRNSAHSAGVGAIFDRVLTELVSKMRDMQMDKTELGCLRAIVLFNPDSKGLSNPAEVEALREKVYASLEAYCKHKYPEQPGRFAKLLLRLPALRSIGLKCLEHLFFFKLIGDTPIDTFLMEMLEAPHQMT

[3] = Drug level in ICR mouse brain at 30 mg/kg, po administered as single dose measured after 1 hr
[4] = AUC in mouse blood at 30 mg/kg, po; assay type: ADME, organism-based; design: dose 30 mg/kg, route oral
In short: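 AUC at 30 mg/kg p.o. in mice taken from earlier work; skip.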

[5] = Ratio of drug level in brain to plasma of ICR mouse at 30 mg/kg, po administered as single dose measured after 1 hr
[6] = Drug level in ICR mouse plasma at 30 mg/kg, po administered as single dose measured after 1 hr; assay type: ADME, organism-based; design: dose 30 mg/kg, route oral
In short: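 Single oral dose of 30 mg/kg given as 0.5% CMC suspension to mice; blood and brain concentrations of non-radioactive compound measured 1 h after dosing.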

Heart [7] = experiment: Drug uptake in ICR mouse heart at 8 to 11 MBq, iv during 0 to 30 mins by PET imaging method; assay type: ADME, organism-based; details: in vivo
In short: (§1)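 Tracer in EtOH diluted with saline to 10 MBq, given i.v. or p.o.; 30 min PET scan; blood radioactivity as %ID/mL from heart %ID divided by heart volume; AUC over 0–30 min; bioavailability as dose-corrected oral AUC over i.v. AUC; n = 3–5, mean ± SEM.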

Kidney [8] = experiment: Drug uptake in ICR mouse kidney at 8 to 11 MBq, iv by PET/CT imaging method; assay type: ADME, organism-based; details: in vivo
[9] = Drug uptake in ICR mouse gall bladder at 8 to 11 MBq, iv by PET/CT imaging method; assay type: ADME, organism-based; details: in vivo
In short: (§2)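 Tracer dissolved in EtOH, diluted with saline to 10 MBq, given i.v. or p.o.; 30 min PET/CT scan, images reconstructed at selected times; organ ROIs defined from PET/CT data; uptake expressed as %ID (organ Bq per whole-body Bq) from mean pixel radioactivity; n = 3–5, mean ± SEM; one-way ANOVA then t-test.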

Kidney [10] = experiment: Drug uptake in ICR mouse kidney at 8 to 11 MBq, po by PET/CT imaging method; assay type: ADME, organism-based; details: in vivo
Liver [11] = experiment: Drug uptake in ICR mouse liver at 8 to 11 MBq, iv by PET/CT imaging method; assay type: ADME, organism-based; details: in vivo; in short: as §2
Duodenum [12] = experiment: Drug uptake in ICR mouse duodenum at 8 to 11 MBq, iv by PET/CT imaging method; assay type: ADME, organism-based; details: in vivo; in short: as §2
Heart [13] = experiment: Ratio of AUC (0 to 30 mins) in ICR mouse heart at 8 to 11 MBq, po to AUC (0 to 30 mins) in ICR mouse heart at 8 to 11 MBq, iv; assay type: ADME, organism-based; details: in vivo; in short: as §1
Liver [14] = experiment: Drug uptake in ICR mouse liver at 8 to 11 MBq, po by PET/CT imaging method; assay type: ADME, organism-based; details: in vivo; in short: as §2
[15] = Drug uptake in ICR mouse gall bladder at 8 to 11 MBq, po by PET/CT imaging method; assay type: ADME, organism-based; details: in vivo; in short: as §2
Stomach [16] = experiment: Drug uptake in ICR mouse stomach at 8 to 11 MBq, po after 30 mins by PET/CT imaging method; assay type: ADME, organism-based; details: in vivo, 0.5 h; in short: as §2
Heart [17] = experiment: Drug uptake in ICR mouse heart at 8 to 11 MBq, iv by PET/CT imaging method; assay type: ADME, organism-based; details: in vivo; in short: as §2
Stomach [18] = experiment: Drug uptake in ICR mouse stomach at 8 to 11 MBq, po by PET/CT imaging method; assay type: ADME, organism-based; details: in vivo; in short: as §2
[19] = Drug uptake in ICR mouse urinary bladder at 8 to 11 MBq, iv by PET/CT imaging method; assay type: ADME, organism-based; details: in vivo; in short: as §2
Duodenum [20] = experiment: Drug uptake in ICR mouse duodenum at 8 to 11 MBq, po by PET/CT imaging method; assay type: ADME, organism-based; details: in vivo; in short: as §2
[21] = Drug uptake in ICR mouse urinary bladder at 8 to 11 MBq, po by PET/CT imaging method; assay type: ADME, organism-based; details: in vivo; in short: as §2

`CCN(c1ccc(OCC(C)CF)c(C(C)C)c1)c1ccc(C(=O)O)cn1` (stereo unspecified) gave a Retention_time [1] of 6.7 min and an EC50 [2] of 450 nM.

Work on `CCN(c1ccc(OCC(C)C)c(C(C)C)c1)c1ccc(C(=O)O)cn1` yielded a concentration at 1 h [3] of 2570 ng/mL, an AUC [4] of 18800 ng·h/mL and a Retention_time [1] of 11.7 min. For the same compound, the EC50 [2] was 169 nM, the Kp at 1 h [5] was 0.38 and the concentration at 1 h [6] was 6760 ng/mL.

With `C=C(c1ccc(C(=O)O)cc1)c1cc2c(cc1C)C(C)(C)CCC2(C)C` [BEXAROTENE] the concentration at 1 h [6] was 4150 ng/mL.

In the case of `CCN(c1ccc(C(C)C)c(OCC(C)C)c1)c1ccc(C(=O)O)cn1`, the concentration at 1 h [3] is reported as 978 ng/mL, the AUC [4] is reported as 1140 ng·h/mL and the Retention_time [1] is reported as 12.7 min. The Kp at 1 h [5] was 0.74 and the concentration at 1 h [6] was 1320 ng/mL.

Work on `CCN(c1ccc(C(C)C)c(OCC(C)CF)c1)c1ccc(C(=O)O)cn1` (stereo unspecified) yielded a Retention_time [1] of 7.63 min and an EC50 [2] of 12 nM.

For `CCN(c1ccc(C(C)C)c(OCC(C)C)c1)c1ccc([11C](=O)O)cn1`, the Drug uptake (Heart [7]) was “Active”.

For `CCN(c1ccc(OCC(C)C)c(C(C)C)c1)c1ccc([11C](=O)O)cn1`, the Drug uptake (Heart [7]) was “Active”.

With `CCN(c1ccc(OCC(C)C[18F])c(C(C)C)c1)c1ccc(C(=O)O)cn1` (stereo unspecified) the Drug uptake (Kidney [8]) was “Not Active”, the Drug uptake [9] was “Active” and the Drug uptake (Kidney [10]) was “Not Active”. For the same compound, the Drug uptake (Liver [11]) was “Active”, the Drug uptake (Duodenum [12]) was “Active” and the Ratio (Heart [13]) was 0.43. For the same compound, the Drug uptake (Liver [14]) was “Active”, the Drug uptake [15] was “Active” and the Drug uptake (Stomach [16]) was “Active”. For the same compound, the Drug uptake (Heart [17]) was “Active”, the Drug uptake (Stomach [18]) was “Active” and the Drug uptake [19] was “Not Active”. The Drug uptake (Duodenum [20]) was “Active” and the Drug uptake [21] was “Not Active”.

For `CCN(c1ccc(C(C)C)c(OCC(C)C[18F])c1)c1ccc(C(=O)O)cn1` (stereo unspecified), the Drug uptake (Kidney [8]) was “Not Active”, the Drug uptake [9] was “Active” and the Drug uptake (Kidney [10]) was “Not Active”. For the same compound, the Drug uptake (Liver [11]) was “Active”, the Drug uptake (Duodenum [12]) was “Active” and the Ratio (Heart [13]) was 0.18. The Drug uptake (Liver [14]) was “Active”, the Drug uptake [15] was “Active” and the Drug uptake (Stomach [16]) was “Active”. The Drug uptake (Heart [17]) was “Active”, the Drug uptake (Stomach [18]) was “Active” and the Drug uptake [19] was “Not Active”. The Drug uptake (Duodenum [20]) was “Active” and the Drug uptake [21] was “Not Active”.
